In ChEMBL document CHEMBL1155279, “1,5-Diaryl-2-ethyl pyrrole derivatives as antimycobacterial agents: design, synthesis, and microbiological evaluation” (Eur J Med Chem, 2009):
≈ marks a conversion by molar mass, not a printed value.

test system: Mycobacterium tuberculosis; assay: Antimycobacterial activity against rifampicin-resistant Mycobacterium tuberculosis ATCC 35838 by twofold agar dilution method; format: functional
How it was run: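 Twofold agar dilution in Middlebrook 7H11 agar with 10% OADC (oleic acid, albumin, dextrose). Compounds dissolved in DMSO at 5 mg/mL (one in ethanol at 6 mg/mL), stock, stored cold. MIC determined for each strain. Strains: M. tuberculosis CIP 103471, H37Rv ATCC 27294, rifampicin-resistant ATCC 35838, M. avium CIP 103317.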

Compared with CO[C@H]1/C=C/O[C@@]2(C)Oc3c(C)c(O)c4c(O)c(c(/C=N/N5CCN(C)CC5)c(O)c4c3C2=O)NC(=O)/C(C)=C\C=C\[C@H](C)[C@H](O)[C@@H](C)[C@@H](O)[C@@H](C)[C@H](OC(C)=O)[C@@H]1C [RIFAMPIN], CCc1c(CN2CCN(C)CC2)cc(-c2ccc(Cl)cc2)n1-c1ccc(Cl)cc1 is lower in MIC: over 100 µg/mL for the first, 4 µg/mL (≈ 9.34 µM) for the second.

Compared with CCc1c(CN2CCSCC2)cc(-c2ccc(F)cc2)n1-c1ccccc1, CCc1c(CN2CCSCC2)cc(-c2ccccc2)n1-c1ccc(F)cc1 is 4-fold higher in MIC: 1 µg/mL (≈ 2.63 µM) for the first, 4 µg/mL (≈ 10.5 µM) for the second.

First: CCc1c(CN2CCSCC2)cc(-c2ccccc2)n1-c1ccccc1
Second: CCc1c(CN2CCSCC2)cc(-c2ccccc2F)n1-c1ccccc1F
The MIC of the first is 2-fold lower: 4 µg/mL (≈ 11 µM) for the first, 8 µg/mL (≈ 20.1 µM) for the second.

Compared with CN[C@@H]1[C@H](O[C@H]2[C@H](O[C@H]3[C@H](O)[C@@H](O)[C@H](N=C(N)N)[C@@H](O)[C@@H]3N=C(N)N)O[C@@H](C)[C@]2(O)C=O)O[C@@H](CO)[C@H](O)[C@H]1O [STREPTOMYCIN], CCc1c(CN2CCSCC2)cc(-c2ccc(C)cc2)n1-c1ccc(F)cc1 is 2-fold lower in MIC: 0.5 µg/mL (≈ 0.86 µM) for the first, 0.25 µg/mL (≈ 0.634 µM) for the second.

In the case of CCc1c(CN2CCSCC2)cc(-c2ccc(F)cc2)n1-c1ccccc1F, the MIC is reported as 2 µg/mL (≈ 5.02 µM).
